Measurements reported in ChEMBL document CHEMBL2417509, “Synthesis and biological evaluation of prodigiosene conjugates of porphyrin, estrone and 4-hydroxytamoxifen” (2013).

Legend:
Assay type in all cases: functional
[1] = tested on: HOP-62; assay: Cytotoxicity against human HOP62 cells after 2 days by sulforhodamine B assay; conditions: HOP-62, 48 h; for CC50: read-out: LC50 (the source's name)
Outline: (§1)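 NCI60 multi-dose screen, 59 human tumour lines available. Cells exposed to compound across a 5-log mol/L concentration range for 2 days, then fixed and stained with sulphorhodamine B, optical density read. Growth inhibition calculated against time-zero control and untreated cells. GI50 derived from the dose series, average of two replicates.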

[2] = tested on: RPMI-8226; assay: Cytotoxicity against human RPMI8226 cells after 2 days by sulforhodamine B assay; conditions: RPMI-8226, 48 h; outline: as §1
[3] = tested on: SF-295; assay: Cytotoxicity against human SF295 cells after 2 days by sulforhodamine B assay; conditions: SF-295, 48 h; outline: as §1
[4] = tested on: OVCAR-8; assay: Cytotoxicity against human OVCAR8 cells after 2 days by sulforhodamine B assay; conditions: OVCAR-8, 48 h; outline: as §1
[5] = tested on: HCC 2998; assay: Cytotoxicity against human HCC2998 cells after 2 days by sulforhodamine B assay; conditions: HCC 2998, 48 h; outline: as §1
[6] = tested on: OVCAR-3; assay: Cytotoxicity against human OVCAR3 cells after 2 days by sulforhodamine B assay; conditions: OVCAR-3, 48 h; outline: as §1
[7] = tested on: DU-145; assay: Cytotoxicity against human DU145 cells after 2 days by sulforhodamine B assay; conditions: DU-145, 48 h; outline: as §1
[8] = tested on: BT-549; assay: Cytotoxicity against human BT549 cells after 2 days by sulforhodamine B assay; conditions: BT-549, 48 h; outline: as §1
[9] = tested on: COLO 205; assay: Cytotoxicity against human COLO205 cells after 2 days by sulforhodamine B assay; conditions: COLO 205, 48 h; outline: as §1
[10] = tested on: MDA-MB-231; assay: Cytotoxicity against human MDA-MB-231 cells after 2 days by sulforhodamine B assay; conditions: MDA-MB-231, 48 h; outline: as §1
[11] = tested on: SNB-75; assay: Cytotoxicity against human SNB75 cells after 2 days by sulforhodamine B assay; conditions: SNB-75, 48 h
Outline: (§2)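 NCI DTP NCI60 multi-dose screen (59 human tumour lines available). Cells exposed to compound over a 5-log mol/L concentration range for 2 days, then fixed and stained with sulphorhodamine B, with optical density read. Growth inhibition calculated relative to time-zero cells and untreated cells, giving GI50 (half-maximal growth inhibition concentration). Average of two replicates.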

[12] = tested on: UO-31; assay: Cytotoxicity against human UO31 cells after 2 days by sulforhodamine B assay; conditions: UO-31, 48 h; outline: as §2
[13] = tested on: TK-10; assay: Cytotoxicity against human TK10 cells after 2 days by sulforhodamine B assay; conditions: TK-10, 48 h; outline: as §2
[14] = tested on: MOLT-4; assay: Cytotoxicity against human MOLT4 cells after 2 days by sulforhodamine B assay; conditions: MOLT-4, 48 h; for CC50: read-out: LC50 (the source's name); outline: as §1
[15] = tested on: NCI-H460; assay: Cytotoxicity against human NCI-H460 cells after 2 days by sulforhodamine B assay; conditions: NCI-H460, 48 h; outline: as §1
[16] = tested on: SR; assay: Cytotoxicity against human SR cells after 2 days by sulforhodamine B assay; conditions: 48 h; outline: as §2
[17] = tested on: SF-268; assay: Cytotoxicity against human SF268 cells after 2 days by sulforhodamine B assay; conditions: SF-268, 48 h; outline: as §1
[18] = tested on: M14; assay: Cytotoxicity against human M14 cells after 2 days by sulforhodamine B assay; conditions: M14, 48 h; for CC50: read-out: LC50 (the source's name); outline: as §1
[19] = tested on: T47D; assay: Cytotoxicity against human T47D cells after 2 days by sulforhodamine B assay; conditions: 48 h; outline: as §2
[20] = tested on: 786-0; assay: Cytotoxicity against human 786-0 cells after 2 days by sulforhodamine B assay; conditions: 786-0, 48 h; outline: as §1
[21] = tested on: HT-29; assay: Cytotoxicity against human HT-29 cells after 2 days by sulforhodamine B assay; conditions: HT-29, 48 h; outline: as §1
[22] = tested on: A498; assay: Cytotoxicity against human A498 cells after 2 days by sulforhodamine B assay; conditions: A498, 48 h; outline: as §1
[23] = tested on: MDA-MB-468; assay: Cytotoxicity against human MDA-MB-468 cells after 2 days by sulforhodamine B assay; conditions: MDA-MB-468, 48 h; outline: as §1
[24] = tested on: KM12; assay: Cytotoxicity against human KM12 cells after 2 days by sulforhodamine B assay; conditions: KM12, 48 h; outline: as §1
[25] = tested on: SK-MEL-28; assay: Cytotoxicity against human SK-MEL-28 cells after 2 days by sulforhodamine B assay; conditions: SK-MEL-28, 48 h; outline: as §1
[26] = tested on: CCRF-CEM; assay: Cytotoxicity against human CCRF-CEM cells after 2 days by sulforhodamine B assay; conditions: 48 h; for CC50: read-out: LC50 (the source's name); outline: as §1
[27] = tested on: LOX IMVI; assay: Cytotoxicity against human LOXIMVI cells after 2 days by sulforhodamine B assay; conditions: 48 h; outline: as §1
[28] = tested on: SK-MEL-5; assay: Cytotoxicity against human SK-MEL-5 cells after 2 days by sulforhodamine B assay; conditions: SK-MEL-5, 48 h; outline: as §1
[29] = tested on: NCI-H322M; assay: Cytotoxicity against human NCI-H322M cells after 2 days by sulforhodamine B assay; conditions: 48 h; outline: as §1
[30] = tested on: HL-60(TB); assay: Cytotoxicity against human HL-60(TB) cells after 2 days by sulforhodamine B assay; conditions: HL-60, 48 h; for CC50: read-out: LC50 (the source's name)
Outline: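 NCI60 multi-dose screen: cells exposed to compound over a 5-log mol/L concentration range for 2 days, then fixed and stained with sulphorhodamine B and optical density read. Growth inhibition calculated relative to time-zero control and untreated cells; GI50 reported as average of two replicates.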

## COc1cc(-c2ccc[nH]2)[nH]c1/C=C1\N=C(C)C(C(=O)CCC(=O)Oc2ccc3c(c2)CC[C@@H]2[C@@H]3CC[C@]3(C)C(=O)CC[C@@H]23)=C1C
[1]
  GI50: 18.3 µM
  TGI: 65.9 µM
  CC50: > 100 µM
[2]
  GI50: 6.86 µM
  LC50 (concentration killing 50% of cells present at time zero): > 100 µM
  TGI: > 100 µM
[3]
  GI50: 21.4 µM
  LC50: > 100 µM
  TGI: 85.4 µM
[4]
  GI50: 8.36 µM
  LC50: > 100 µM
  TGI: > 100 µM
[5]
  GI50: 17 µM
  LC50 (50% lethal concentration): > 100 µM
  TGI: > 100 µM
[6]
  GI50: 17.6 µM
  LC50: > 100 µM
  TGI: > 100 µM
[7]
  GI50: 1.96 µM
  LC50 (concentration killing 50% of starting cells): > 100 µM
  TGI: > 100 µM
[8]
  GI50: 15.6 µM
  LC50 (concentration killing 50% of cells present at time zero): > 100 µM
  TGI: > 100 µM
[9]
  GI50: 21.6 µM
  LC50 (concentration killing 50% of cells): > 100 µM
  TGI: > 100 µM
[10]
  GI50: 0.27 µM
  LC50: 23 µM
  TGI: 1.21 µM
[11]
  GI50: 59.1 µM
  LC50 (concentration killing 50% of starting cells): > 100 µM
  TGI: > 100 µM
[12]
  GI50: 4.15 µM
  LC50: > 100 µM
  TGI: 31 µM
[13]
  GI50: 27.8 µM
  LC50: > 100 µM
  TGI: > 100 µM
[14]
  GI50: 2.72 µM
  TGI: > 100 µM
  CC50: > 100 µM
[15]
  GI50: 3.09 µM
  LC50: > 100 µM
  TGI: > 100 µM
[16]
  GI50: 0.72 µM
  LC50 (concentration giving 50% net cell kill): > 100 µM
  TGI: > 100 µM
[17]
  GI50: 5.62 µM
  LC50 (concentration killing 50% of cells): > 100 µM
  TGI: > 100 µM
[18]
  GI50: 12.4 µM
  TGI: 33.4 µM
  CC50: 91.2 µM
[19]
  GI50: 15.4 µM
  LC50 (concentration killing 50% of cells): > 100 µM
  TGI: > 100 µM
[20]
  GI50: 5.99 µM
  LC50 (concentration killing 50% of cells): > 100 µM
  TGI: 40 µM
[21]
  GI50: 0.87 µM
  LC50: > 100 µM
  TGI: > 100 µM
[22]
  GI50: 8.49 µM
  LC50: > 100 µM
  TGI: 59.1 µM
[23]
  GI50: 17 µM
  LC50: > 100 µM
  TGI: > 100 µM
[24]
  GI50: 6.25 µM
  LC50: > 100 µM
  TGI: > 100 µM
[25]
  GI50: 75 µM
  LC50: > 100 µM
  TGI: > 100 µM
[26]
  GI50: 0.54 µM
  TGI: > 100 µM
  CC50: > 100 µM
[27]
  GI50: 1.17 µM
  LC50: 21.2 µM
  TGI: 3.56 µM
[28]
  GI50: 3.5 µM
  LC50 (concentration killing 50% of cells): 68.8 µM
  TGI: 19.6 µM
[29]
  GI50: 32.6 µM
  LC50 (concentration killing 50% of cells): > 100 µM
  TGI: > 100 µM
[30]
  GI50: 55.8 µM
  TGI: > 100 µM
  CC50: > 100 µM

## CC/C(=C(/c1ccc(OCCN(C)C)cc1)c1ccc(OC(=O)CCC(=O)C2=C(C)/C(=C/c3[nH]c(-c4ccc[nH]4)cc3OC)N=C2C)cc1)c1ccccc1
[1]
  GI50: 1.43 µM
  TGI: 4.07 µM
  CC50: 49 µM
[2]
  GI50: 1.65 µM
  LC50 (concentration killing 50% of cells present at time zero): > 100 µM
  TGI: 5.64 µM
[3]
  GI50: 2.63 µM
  LC50: > 100 µM
  TGI: 9.12 µM
[4]
  GI50: 2.76 µM
  LC50: 68 µM
  TGI: 10.9 µM
[5]
  GI50: 3.83 µM
  LC50 (50% lethal concentration): 39.9 µM
  TGI: 14.3 µM
[6]
  GI50: 2.11 µM
  LC50: 38.7 µM
  TGI: 10.6 µM
[7]
  GI50: 3.28 µM
  LC50 (concentration killing 50% of starting cells): 41.2 µM
  TGI: 16.8 µM
[8]
  GI50: 4.29 µM
  LC50 (concentration killing 50% of cells present at time zero): 66.9 µM
  TGI: 21.5 µM
[9]
  GI50: 1.9 µM
  LC50 (concentration killing 50% of cells): > 100 µM
  TGI: 7.26 µM
[10]
  GI50: 0.45 µM
  LC50: 20.3 µM
  TGI: 2.43 µM
[11]
  GI50: 2.47 µM
  LC50 (concentration killing 50% of starting cells): 62.9 µM
  TGI: 9.92 µM
[12]
  GI50: 1.7 µM
  LC50: 30.1 µM
  TGI: 5.1 µM
[13]
  GI50: 4.9 µM
  LC50: 41.7 µM
  TGI: 15.8 µM
[14]
  GI50: 0.98 µM
  TGI: 4.22 µM
  CC50: > 100 µM
[15]
  GI50: 3.52 µM
  LC50: > 100 µM
  TGI: 14.4 µM
[16]
  GI50: 0.69 µM
  LC50 (concentration giving 50% net cell kill): > 100 µM
  TGI: 5.43 µM
[17]
  GI50: 2.63 µM
  LC50 (concentration killing 50% of cells): > 100 µM
  TGI: 18.3 µM
[18]
  GI50: 2.09 µM
  TGI: 5.19 µM
  CC50: > 100 µM
[19]
  GI50: 1.35 µM
  LC50 (concentration killing 50% of cells): > 100 µM
  TGI: 8.13 µM
[20]
  GI50: 2.19 µM
  LC50 (concentration killing 50% of cells): > 100 µM
  TGI: 5.77 µM
[21]
  GI50: 0.44 µM
  LC50: 45.7 µM
  TGI: 11.1 µM
[22]
  GI50: 2.96 µM
  LC50: 44.2 µM
  TGI: 16.8 µM
[23]
  GI50: 3.06 µM
  LC50: 61.3 µM
  TGI: 15.5 µM
[24]
  GI50: 1.2 µM
  LC50: 46.8 µM
  TGI: 10.8 µM
[25]
  GI50: 2.94 µM
  LC50: 46.3 µM
  TGI: 12.7 µM
[26]
  GI50: 0.43 µM
  TGI: 7.21 µM
  CC50: > 100 µM
[27]
  GI50: 0.44 µM
  LC50: 5.13 µM
  TGI: 1.62 µM
[28]
  GI50: 1.53 µM
  LC50 (concentration killing 50% of cells): 5.25 µM
  TGI: 3.22 µM
[29]
  GI50: 11.6 µM
  LC50 (concentration killing 50% of cells): 57.5 µM
  TGI: 25.7 µM
[30]
  GI50: 3.16 µM
  TGI: 8.98 µM
  CC50: > 100 µM
